Measurements from different studies.
Each line is one published result; the experiments were not run side by side.
Target: Serine/threonine-protein kinase Nek4 (NEK4, Homo sapiens, UniProt P51957)

Compound | test | setting | endpoint | result
COc1cc2ncnc(Nc3ccc(Oc4ccccc4)c(C)c3C)c2cc1OC | enzyme activity, inhibitor | 1 µM | inhibition | 2%
c1ccc(CNc2nc(N3CCOc4ccccc43)nc3c2CCCC3)cc1 | target engagement in cells, inhibitor, chemoproteomics | 20 mM | inhibition | -18.5%
CCCOc1ccc([C@H]2[C@H](C(=O)O)[C@@H](c3ccc4c(c3)OCO4)CN2CC(=O)Nc2c(CC)cccc2CC)cc1 | cell-free assay, competition with immobilised ligand | 1 µM | remaining binding | 71%
CC(C)(O)[C@H]1CC[C@H](Nc2ccc3ncc(-c4cccc(C(F)(F)F)c4)n3n2)CC1 | enzyme activity, inhibitor | 1 µM | remaining activity | 84.3%
COc1ccc2c(c1)O[C@@H](c1ccc(OC)c(OC)c1)C[C@H]2NC(=O)C1(c2ccc3c(c2)OC(F)(F)O3)CC1 | cell-free assay, competition with immobilised ligand | 1 µM | remaining binding | 75%
CC(C)(C)c1nc(-c2cccc(NS(=O)(=O)c3c(F)cccc3F)c2F)c(-c2ccnc(N)n2)s1 | enzyme activity, inhibitor, radiometric | 1 µM | remaining activity | 92%
CN1CC(Oc2cnc(C#N)cc2-c2ccn3nc(NC(=O)C4CC4)cc3c2)C1 | enzyme activity, inhibitor | 1 µM | inhibition | 2%
O=C(Nc1cnn(-c2csc(C(=O)NC3COC3)c2)c1)Nc1ccccc1Cl | enzyme activity, inhibitor | 5 µM | remaining activity | 109%
CN(C)C1CCN(CC#Cc2nn(C3CCCC3)c3nc(NCc4ccccc4)ncc23)C1 (stereo not shown) | enzyme activity, inhibitor, FRET | 10 µM | inhibition | 12%
Clc1ccc(Nc2nnc(Cc3ccncc3)c3ccccc23)cc1 | cell-free assay | 0.5 µM | remaining signal | 97.7%
Cc1sc(C(=O)NC2COC2)cc1-n1cc(NC(=O)Nc2c(F)cccc2Cl)cn1 | enzyme activity, inhibitor | 10 µM | remaining activity | 75.5%
O=C(NCCCC1CCCCC1)c1ccc(CNC(=O)c2cnn(-c3ccccc3)c2C(F)(F)F)cc1 | cell-free assay, competition with immobilised ligand | 0.1 µM | remaining binding | 100%
N#CCCc1ccc2c(c1)-c1[nH]c3ccc([N+](=O)[O-])cc3c1CC(=O)N2 | cell-free assay | 0.5 µM | remaining signal | 104%
COCCOc1nc(-c2ccc(Cl)nc2)nc2c1CN(C(=O)c1ncn3ccccc13)CC2 | cell-free assay, competition with immobilised ligand | 0.1 µM | remaining binding | 100%
O=C1NC(=O)c2cc(Nc3ccc(F)cc3)c(Nc3ccc(F)cc3)cc21 | cell-free assay | 0.5 µM | remaining signal | 107%
C[C@@]1(Cc2ccc(C#N)cc2)C(=O)N(c2cc(Cl)cc(Cl)c2)c2ncc(C(=O)NC3(c4nc(C5CCC5)no4)CC3)n21 | cell-free assay, competition with immobilised ligand | 1 µM | remaining binding | 12%
Cc1ccc(C(=O)Nc2ccc(CN3CCN(C)CC3)c(C(F)(F)F)c2)cc1C#Cc1cnc2cccnn12 | enzyme activity, inhibitor | 23.5 nM | remaining activity | 61%
O=C(Nc1cnc(Oc2ccc(F)cc2)nc1)N1CCc2ncccc2[C@@H]1c1ccc(F)cc1 | cell-free assay, competition with immobilised ligand | 1 µM | remaining binding | 79%
CCCS(=O)(=O)Nc1ccc(F)c(C(=O)c2c[nH]c3ncc(-c4ccc(Cl)cc4)cc23)c1F | enzyme activity, inhibitor | 1 µM | inhibition | < 10%
